According to publication PMC4353699 (Journal of medicinal chemistry, 2014):

What was measured:
[1] = test system: 18 different strains of MRSA and VRSA; assay: MIC, summary over the strain panel; assay type: cell-based, Staphylococcus aureus
Outline: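 Panel of 18 clinical isolates of MRSA and VRSA, with MRSA strains supplied by the NARSA repository. It includes linezolid-resistant MRSA NRS119 and multidrug-resistant VRSA, USA100, USA200 and USA500. MIC is the minimum concentration of test compound that inhibits bacterial growth.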

MRSA (USA300) = assay: Time-kill assay; assay type: cell-based, Staphylococcus aureus; settings: for bactericidal effect in time-kill assay / time to eliminate MRSA (CFU to zero): 3.0 × MIC
[2] = Metabolic stability in human liver microsomes; assay type: in vitro ADME; settings: without NADPH
Caco-2 cells = assay: Caco-2 permeability assay; settings: Caco-2, apical to basolateral, 10 μM
in vitro = settings: human, Caco-2

Structure (SMILES)	bactericidal effect in time-kill assay (MRSA (USA300))	time to eliminate MRSA (CFU to zero) (MRSA (USA300))	also measured
CCCCc1ccc(-c2nc(C)c(/C(C)=N/NC(=N)N)s2)cc1 [1a]	bactericidal	within two hours	concentration inhibiting growth (MIC), range over MRSA strains [1]: 1.4 to 5.5 µg/mL; metabolism on removing the cofactor NADPH [2]: significantly reduced; Papp, A to B direction (Caco-2 cells): very limited permeability
CCCCCc1ccc(-c2nc(C)c(/C(C)=N/NC(=N)N)s2)cc1 [1d]	bactericidal	within two hours	
CN[C@H](CC(C)C)C(=O)N[C@H]1C(=O)N[C@@H](CC(N)=O)C(=O)N[C@H]2C(=O)N[C@H]3C(=O)N[C@H](C(=O)N[C@H](C(=O)O)c4cc(O)cc(O)c4-c4cc3ccc4O)[C@H](O)c3ccc(c(Cl)c3)Oc3cc2cc(c3O[C@@H]2O[C@H](CO)[C@@H](O)[C@H](O)[C@H]2O[C@H]2C[C@](C)(N)[C@H](O)[C@H](C)O2)Oc2ccc(cc2Cl)[C@H]1O [VAN, vancomycin, reference compound]			reduction of CFU by 3-log10 (MRSA (USA300); within a 12-hour window): not able to reduce the number of CFU by 3-log10
C/C(=N\NC(=N)N)c1sc(-c2ccc(C3CCCCC3)cc2)nc1C [compound 8, 2-{1-[2-(4-Cyclohexylphenyl)-4-methylthiazol-5-yl]ethylidene}hydrazinecarboximidamide]	bactericidal	six hours	
CNC(=C[N+](=O)[O-])NCCSCc1ccc(CN(C)C)o1 [ranitidine]			Papp A→B at 2 h, 10 µM (in vitro): 0.2 ×10⁻⁶ cm/s
